Assay results: ChEMBL document CHEMBL1152242, “Aldehydic components of cinnamon bark extract suppresses RANKL-induced osteoclastogenesis through NFATc1 downregulation” (Bioorg Med Chem, 2008)
Activity calls are given as the source filed them. The rule behind the calls is not given here.

What was measured:
RAW264.7 [1] = experiment: Inhibition of multinucleated cell formation in RANKL-stimulated mouse RAW264.7 cells after 3 days by TRAP staining; format: functional, cell-based
Method in brief: (§1)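 RAW264.7 cells in α-MEM with RANKL, with or without compound, cultured 3 days at 37 °C, 5% CO2. Fixed in acetone/citrate for 30 s, then TRAP-stained with a kit. TRAP+ cells with ≥4 nuclei scored as MNCs by light microscopy, counting four fields, repeated four times. Relative MNC number reported as mean ± SD of triplicates; ANOVA with Dunnett's test.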

RAW264.7 [2] = experiment: Inhibition of bone resorption by mature osteoclast in RANKL-stimulated mouse RAW264.7 cells pretreated for 1 hr measured after 8 days; format: functional, cell-based
Method in brief: (§2)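 RAW264.7 cells pretreated with compound for 1 h, then RANKL (50 ng/ml) added on calcium phosphate apatite-coated plates. Incubated 8 days, then 5% sodium hypochlorite for 5 min, washed, dried and photographed. Total resorbed pit area (mm²) given as mean ± SD of triplicates.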

RAW264.7 [3] = experiment: Inhibition of bone resorption by mature osteoclast in RANKL-stimulated mouse RAW264.7 cells at 2 uM pretreated for 1 hr measured after 8 days; format: functional; method in brief: as §2
[4] = biological target: T1, Nuclear factor of activated T-cells, cytoplasmic 1 (Mus musculus) (UniProt O88942); experiment: Inhibition of NFATc1 pathway in RANKL-stimulated mouse RAW264.7 cells at 1 to 2 uM; format: cell-based
T1 sequence (whole entry): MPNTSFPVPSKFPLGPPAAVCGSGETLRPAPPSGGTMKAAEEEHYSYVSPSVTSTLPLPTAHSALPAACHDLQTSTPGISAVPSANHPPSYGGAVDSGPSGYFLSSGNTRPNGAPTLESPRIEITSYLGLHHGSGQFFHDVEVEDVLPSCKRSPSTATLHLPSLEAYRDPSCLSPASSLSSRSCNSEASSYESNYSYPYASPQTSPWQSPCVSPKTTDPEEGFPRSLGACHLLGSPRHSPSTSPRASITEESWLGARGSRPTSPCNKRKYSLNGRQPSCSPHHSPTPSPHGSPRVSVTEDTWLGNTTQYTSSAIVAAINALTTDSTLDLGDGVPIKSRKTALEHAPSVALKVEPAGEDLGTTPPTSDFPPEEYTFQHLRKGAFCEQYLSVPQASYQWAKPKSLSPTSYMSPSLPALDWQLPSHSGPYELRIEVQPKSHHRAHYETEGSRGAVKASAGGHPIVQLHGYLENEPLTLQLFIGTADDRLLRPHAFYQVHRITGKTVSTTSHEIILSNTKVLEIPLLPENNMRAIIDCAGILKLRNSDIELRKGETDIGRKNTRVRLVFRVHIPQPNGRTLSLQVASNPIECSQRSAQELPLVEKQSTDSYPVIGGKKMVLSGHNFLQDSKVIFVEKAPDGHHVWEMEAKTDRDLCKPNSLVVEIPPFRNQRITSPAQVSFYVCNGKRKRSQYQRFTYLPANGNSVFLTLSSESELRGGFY

RAW264.7 [5] = experiment: Inhibition of osteoclastogenesis in RANKL-stimulated mouse RAW264.7 cells at 1 to 2 uM; format: functional, cell-based
[6] = Inhibition of NF-kappaB transfected in LPS-stimulated mouse RAW264.7 cells; format: cell-based
RAW264.7 [7] = experiment: Inhibition of NF-kappaB activation transfected in RANKL-stimulated mouse RAW264.7 cells at 1 to 2 uM; format: cell-based
RAW264.7 [8] = experiment: Inhibition of NFATc1 expression in RANKL-stimulated mouse RAW264.7 cells after 48 hrs by immunoblotting; format: functional, cell-based
Method in brief: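 RAW264.7 cells in α-MEM cultured with RANKL plus test compound for 48 h. Lysates in HEPES pH 7.8/NaCl/EDTA/MgCl2/DTT buffer with protease inhibitors, run on 8% SDS-PAGE and transferred to nitrocellulose. Blocked in 5% milk/PBS-Tween, then anti-NFATc1 primary overnight at 4 °C with GAPDH as loading control. Detected with HRP secondary and ECL.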

RAW264.7 [9] = experiment: Inhibition of multinucleated cell formation in RANKL-stimulated mouse RAW264.7 cells at 0.5 to 2 uM after 3 days by TRAP staining; format: functional, cell-based; method in brief: as §1

| Structure (SMILES) | Activity (RAW264.7 [1]) | Activity (RAW264.7 [2]) | inhibition at 2 µM (RAW264.7 [3]) [%] | Activity [4] | Activity (RAW264.7 [5]) | IC50 [6] [µM] | Activity (RAW264.7 [7]) | Activity (RAW264.7 [8]) | Activity (RAW264.7 [9]) |
| --- | --- | --- | --- | --- | --- | --- | --- | --- | --- |
| OC/C=C/c1ccccc1 | inactive | – | – | – | – | – | – | – | – |
| O=C(O)/C=C/c1ccccc1 | inactive | – | – | – | – | – | – | – | – |
| COc1ccccc1/C=C/C=O | – | Active | 95 | Active | Active | 31 | inactive | Active | Active |
| O=C/C=C/c1ccccc1 [CINNAMALDEHYDE] | – | Active | – | – | – | 43 | – | Active | Active |
